# Screens (PubChem BioAssay)
# CRFR2-BP antag: CRF-BP/CRF-R2 complex antagonism; inhibition, % at 11.8 µM; 0.59% of 350,000 active; AID 588475; HEK293 CRF-R2/CRF-BP, CRF-induced calcium fluorescence;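 active means inhibition of the ligand-induced calcium signal above about 50% at the single tested concentration, limit read from the data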
# CRFR2-BP ag: CRF-BP/CRF-R2 complex agonism. HEK293 CRF-R2/CRF-BP, calcium dye fluorescence (FLIPR); percent of saturating CRF peptide response. activation, % at 13.2 µM. 0.46% of 350,000 active. AID 588473;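 active means activation of at least 50%, plus an integration ratio under a set limit after plate pattern correction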;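 further: plate controls were neutral control wells without compound for no effect and CRF at EC100 for full effect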
# Tn6 DDE FP: disrupts Tn6 cyclic peptide binding to fibrin D-Dimer-E complex; Fibrin DD(E) TRITC-Tn6 fluorescence polarization displacement; inhibition, % at 8.3 µM; 0.21% of 370,000 active; AID 720509;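 active means inhibition above a per-campaign cutoff: mean of compounds within control limits plus 3 SD, cut at about 15% in these data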;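 further: 0% = median of all compound wells on the plate and 100% = blocking peptide control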
# Target sequence (P02675 whole entry, looked up): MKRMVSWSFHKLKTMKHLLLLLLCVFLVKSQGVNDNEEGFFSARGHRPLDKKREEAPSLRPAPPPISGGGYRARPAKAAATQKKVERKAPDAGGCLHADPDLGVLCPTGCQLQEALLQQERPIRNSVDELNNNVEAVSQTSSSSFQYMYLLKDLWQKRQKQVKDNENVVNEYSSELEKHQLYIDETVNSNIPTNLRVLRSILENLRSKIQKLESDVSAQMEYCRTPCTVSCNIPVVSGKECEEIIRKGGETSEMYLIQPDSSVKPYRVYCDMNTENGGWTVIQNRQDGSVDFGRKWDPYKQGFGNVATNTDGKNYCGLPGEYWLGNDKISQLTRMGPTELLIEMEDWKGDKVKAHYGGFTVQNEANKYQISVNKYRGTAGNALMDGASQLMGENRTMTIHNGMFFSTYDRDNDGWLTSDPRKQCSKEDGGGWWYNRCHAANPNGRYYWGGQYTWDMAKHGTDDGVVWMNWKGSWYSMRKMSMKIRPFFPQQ
# DDE Tn7 FP inh: disrupts Tn7 cyclic peptide binding to fibrin D-Dimer-E complex; P02675; FP displacement of FITC-Tn7 peptide from fibrin DD(E); 0% = median of compound wells per plate; inhibition, % at 8.3 µM; 0.13% of 370,000 active; AID 720508;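 active means inhibition above the mean of compounds falling within the control limits plus 3 SD of them, cut at about 14% in these data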;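 further: 0% = plate median of compound wells and 100% = 10 µM Aha-Tn7 peptide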
#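 system = human fibrin DD(E) protein | quantity = DD(E) 2 µM final | medium = Tris/NaCl/CaCl2 buffer, pH 7.8 | also added = labelled Tn7 tracer, 0.1 µM | compound dosing = single point at 8.3 µM | timing = compound with protein 10 min, then 3 h after probe, room temperature | signal = FP measurement | benchmarks = Aha-Tn7 high control | repeats = one replicate per compound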
# DDE Tn7 confirm: DD(E)-Tn7 binding inhibition, FP confirmation; shares compounds with DDE Tn7 FP inh; FP displacement of TRITC-Tn7 peptide from DD(E); 0% set at plate's compound-well median; inhibition, % at 8.3 µM; 5% of 460 active; AID 720628;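 active means inhibition above the campaign cutoff, the mean of compounds within control limits plus 3 SD, cut at about 14% in these data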;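 further: 100% = median FP of high control wells holding Aha-Tn7 inhibitor peptide; displacers lower polarization since freed probe rises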
# DDE Tn7 FP ctr: counter-screen for inhibitors of Tn7 peptide binding to fibrin DD(E); shares compounds with DDE Tn7 FP inh; TRITC-Tn7 probe displacement, fluorescence polarization; inhibition, % at 8.3 µM; 3% of 460 active; AID 720633;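 active means inhibition above the cutoff, the mean of compounds lying between the control bounds plus 3 SD of those compounds, cut at about 17% in these data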;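 further: 0% = median of compound sample wells and 100% = excess unlabeled Aha-Tn7 peptide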
# DDE Tn6 FP ctr: counter-screen for inhibitors of Tn6 peptide binding to fibrin DD(E) | shares compounds with Tn6 DDE FP | TRITC-Tn6 fluorescence polarization displacement; 0% = median of compound wells, not DMSO | inhibition, % at 8.3 µM | 2% of 680 active | AID 720621;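 active means inhibition above the mean of test compounds lying between the control limits plus 3 SD of those, cut at about 14% in these data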;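 further: 0% = median of compound wells and 100% = wells with Aha-Tn7 blocking peptide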
# DDE Tn6 confirm: DD(E)-Tn6 binding inhibition, FP confirmation; shares compounds with Tn6 DDE FP; FP displacement of TRITC-Tn6 peptide from DD(E); 0% = per-plate median of test wells; inhibition, % at 8.3 µM; 10% of 680 active;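 active means inhibition above the mean of compounds lying within the control limits plus 3 SD, cut at about 16% in these data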;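 further: 100% = high control wells holding a competing inhibitor peptide at 10 µM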
# Numbers without * were called inactive; · = no result given. Most compounds without a hit are left out; they make up all but 1.2% or so of the library.
SMILES,CRFR2-BP antag,CRFR2-BP ag,Tn6 DDE FP,DDE Tn7 FP inh,others
COC(=O)C12CCc3c(ccc4cc(OC)ccc34)C1=CC(=O)C2 (stereo not drawn),60*,-2,-1,2,
Cc1ccc(OC(=O)N(C)C[C@H]2OCc3cnnn3CCCC(=O)N([C@@H](C)CO)C[C@@H]2C)cc1,·,·,0,0,
C[N+]1=C(N)NC2=C3CCCCC3ONC2C1 (stereo not drawn),·,·,6,2,
Cc1ccc(N2C(=O)NC(=O)/C(=C\c3ccoc3)C2=O)cc1,-76,54*,9,-18,
CC(C)S(=O)(=O)N1Cc2ccc(Br)cc2-n2nncc2C1,·,·,3,-5,
C=C1[C@@H](C)C2[C@H](Cc3ccccc3)NC(=O)[C@]23[C@H](OC(C)=O)/C=C/[C@@](C)(O)C(=O)[C@@H](C)C/C=C/[C@H]3[C@@H]1O (stereo partly drawn),·,·,3,0,
O=C(O)CCl,·,·,-8,2,
CCCCn1c(O)c(C(C)=NCCc2c[nH]c3ccccc23)c(=O)[nH]c1=O,-41,0,-4,-3,
O=c1oc2ccccc2c(O)c1C(c1ccc([N+](=O)[O-])cc1)c1c(O)c2ccccc2oc1=O,82*,21,-4,2,
COC(=O)C(O)(c1ccc(N=Cc2ccccc2O)c(C)c1)C(F)(F)F (stereo not drawn),33,-6,4,16*,DDE Tn7 confirm=-1;DDE Tn7 FP ctr=-3
Cc1ccc2cc(C=C(C#N)C#N)c(Cl)nc2c1,-31,13,2,15*,DDE Tn7 confirm=10;DDE Tn7 FP ctr=5
CC(=O)N1CCC(N2CCCC(C(=O)c3cccc(Cl)c3)C2)CC1 (stereo not drawn),67*,2,-4,3,
CC(C)C(C(=O)NC(C)(C)C)N1C(=O)CN=C(c2ccccc2)c2ccccc21 (stereo not drawn),·,·,-1,-2,
Cc1cccc(-n2c(O)c(C=NCCN3CCNCC3)c(=O)[nH]c2=S)c1,-4,5,16*,-2,DDE Tn6 FP ctr=-2;DDE Tn6 confirm=-4
Cc1cc(OC(=O)c2cccs2)c2c3c(c(=O)oc2c1)CCCC3,52*,12,-4,-8,
COc1ccc(-c2cc(-c3ccccc3)[n+](C)c(-c3ccccc3)c2)cc1,10,0,1,7,
CCn1c(O)c(C=Nc2ccc(S(N)(=O)=O)cc2)c(=O)[nH]c1=S,-23,9,1,3,
CCOC(=O)C(O)(c1ccc(NC(=O)NC2CCCCC2)cc1)C(F)(F)F (stereo not drawn),-47,2,17*,5,DDE Tn6 FP ctr=4;DDE Tn6 confirm=-8
CN1CC[C@@H]2CN[C@H](c3ccccc3)C[C@@H]21,·,·,-2,1,
COc1ccc(-c2ccc3c(c2)CN(C(=O)NC2CCCCC2)Cc2cnnn2-3)cc1,·,·,-5,4,
CCCCN1CCN(C(=O)COc2cc(=O)n(C)c3ccccc23)CC1,·,·,-5,-1,
CCCCn1c(O)c(C(CC)=Nc2ccc(C(=O)O)cc2)c(=O)[nH]c1=O,11,0,3,15*,DDE Tn7 confirm=4;DDE Tn7 FP ctr=2
CC[C@@H](CO)NC(=O)[C@@H]1C=C2c3cccc4[nH]cc(c34)C[C@H]2N(C)C1,-21,15,1,16*,DDE Tn7 confirm=-1;DDE Tn7 FP ctr=-1
CNc1ccc2oc(C[C@H]3O[C@@]4(CC[C@H]3C)O[C@H]([C@H](C)C(=O)c3ccc[nH]3)[C@H](C)C[C@H]4C)nc2c1C(=O)O,-229,211*,-2,-8,
ClCCNc1nc2ccc(Cl)cc2[nH]1,17,1,3,14*,DDE Tn7 confirm=-6;DDE Tn7 FP ctr=-8
CCOC(=O)[C@]12Cc3cc(Cl)ccc3[C@H]1N(C1CCCCC1)C(=O)c1cc(OC)ccc12,·,·,-7,5,
COC(=O)CC1(CC(=O)OC)C(=O)NC(=O)NC1=O,-5,0,18*,-1,DDE Tn6 FP ctr=-5;DDE Tn6 confirm=-13
COc1cccc(-c2ccc3c(c2)C2c4cnnn4-c4ccccc4C(=O)N2CC3)c1 (stereo not drawn),·,·,8,11,
